Source: ChEMBL document CHEMBL4190394, “Discovery of Novel Pazopanib-Based HDAC and VEGFR Dual Inhibitors Targeting Cancer Epigenetics and Angiogenesis Simultaneously” (J Med Chem, 2018)
Calls of active or inactive are those of the source. No cut-off for these calls is given here.

How the values were obtained:
KG-1 = assay: Antiproliferative activity against human KG1 cells after 72 hrs by MTT assay; assay type: functional, cell-based; settings: KG-1, 72 h
HT-1080 = assay: Antiproliferative activity against human HT1080 cells after 72 hrs by MTT assay; assay type: functional, cell-based; settings: HT-1080, 72 h
Histone deacetylase = assay type: protein assay, Homo sapiens
PC-3 = assay: Antiproliferative activity against human PC3 cells after 72 hrs by MTT assay; assay type: functional, cell-based; settings: PC-3, 72 h
K562 = assay: Antiproliferative activity against human K562 cells after 72 hrs by MTT assay; assay type: functional, cell-based; settings: K562, 72 h
HEL = assay: Antiproliferative activity against human HEL cells after 72 hrs by MTT assay; assay type: functional, cell-based
[1] = target: T1, Vascular endothelial growth factor receptor 2 (Homo sapiens, UniProt P35968); assay: Inhibition of VEGFR-2 (unknown origin) at 0.2 uM after 40 mins by kinase-Glo assay relative to control
T1 sequence (P35968 whole entry): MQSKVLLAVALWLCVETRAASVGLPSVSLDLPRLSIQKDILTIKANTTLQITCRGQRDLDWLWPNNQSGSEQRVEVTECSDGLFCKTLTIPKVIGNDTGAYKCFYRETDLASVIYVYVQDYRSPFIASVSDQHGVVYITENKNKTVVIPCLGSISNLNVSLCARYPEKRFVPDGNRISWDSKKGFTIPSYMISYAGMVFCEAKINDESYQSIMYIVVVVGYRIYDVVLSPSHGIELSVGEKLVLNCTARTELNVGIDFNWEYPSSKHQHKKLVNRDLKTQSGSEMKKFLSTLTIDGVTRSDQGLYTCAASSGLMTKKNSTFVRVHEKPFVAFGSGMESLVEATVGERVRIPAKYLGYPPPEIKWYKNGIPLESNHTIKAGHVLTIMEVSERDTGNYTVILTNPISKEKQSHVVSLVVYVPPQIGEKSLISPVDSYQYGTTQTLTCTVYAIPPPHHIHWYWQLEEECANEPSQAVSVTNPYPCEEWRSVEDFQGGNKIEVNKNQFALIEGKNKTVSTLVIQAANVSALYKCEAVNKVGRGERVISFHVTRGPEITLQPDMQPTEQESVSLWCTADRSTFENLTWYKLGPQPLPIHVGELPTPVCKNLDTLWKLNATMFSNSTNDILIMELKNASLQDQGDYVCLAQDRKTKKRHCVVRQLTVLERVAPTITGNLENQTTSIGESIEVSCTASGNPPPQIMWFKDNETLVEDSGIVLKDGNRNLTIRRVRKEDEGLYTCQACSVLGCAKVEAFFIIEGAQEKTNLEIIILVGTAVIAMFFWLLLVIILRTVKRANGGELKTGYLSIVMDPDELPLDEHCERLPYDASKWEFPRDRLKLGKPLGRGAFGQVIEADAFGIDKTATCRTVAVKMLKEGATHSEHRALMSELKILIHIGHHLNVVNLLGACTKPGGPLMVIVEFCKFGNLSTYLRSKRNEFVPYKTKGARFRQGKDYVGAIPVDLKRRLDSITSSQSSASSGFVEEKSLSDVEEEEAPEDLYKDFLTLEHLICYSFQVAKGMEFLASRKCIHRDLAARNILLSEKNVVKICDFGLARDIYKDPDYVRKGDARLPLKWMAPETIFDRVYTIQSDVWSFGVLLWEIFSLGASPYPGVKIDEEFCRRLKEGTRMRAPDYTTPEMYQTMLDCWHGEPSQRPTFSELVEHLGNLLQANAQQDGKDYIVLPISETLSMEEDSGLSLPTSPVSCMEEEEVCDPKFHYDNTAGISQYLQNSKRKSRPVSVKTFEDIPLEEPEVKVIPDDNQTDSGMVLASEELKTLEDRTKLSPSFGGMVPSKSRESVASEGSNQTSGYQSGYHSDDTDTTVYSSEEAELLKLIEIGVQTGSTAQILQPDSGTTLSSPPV
Procedure, shortened: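 VEGFR-2 tested at a single 200 nM concentration in a Kinase-Glo assay. Compound, kinase, substrate and ATP incubated 40 min at room temperature, then Kinase-Glo reagent added for 15 min and luminescence read. Inhibition rate reported. Replicates n ≥ 2.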

MOLT-4 = assay: Antiproliferative activity against human MOLT4 cells after 72 hrs by MTT assay; assay type: functional, cell-based; settings: MOLT-4, 72 h
MDA-MB-231 = assay: Antiproliferative activity against human MDA-MB-231 cells after 72 hrs by MTT assay; assay type: functional, cell-based; settings: MDA-MB-231, 72 h
HT-29 [2] = assay: Antiproliferative activity against human HT-29 cells after 72 hrs by MTT assay; assay type: functional, cell-based; settings: HT-29, 72 h
AGS = assay: Antiproliferative activity against human AGS cells after 72 hrs by MTT assay; assay type: functional, cell-based
Histone deacetylase 2 = Histone deacetylase 2 (Homo sapiens, UniProt Q92769)
Histone deacetylase 2, sequence (Q92769 whole entry): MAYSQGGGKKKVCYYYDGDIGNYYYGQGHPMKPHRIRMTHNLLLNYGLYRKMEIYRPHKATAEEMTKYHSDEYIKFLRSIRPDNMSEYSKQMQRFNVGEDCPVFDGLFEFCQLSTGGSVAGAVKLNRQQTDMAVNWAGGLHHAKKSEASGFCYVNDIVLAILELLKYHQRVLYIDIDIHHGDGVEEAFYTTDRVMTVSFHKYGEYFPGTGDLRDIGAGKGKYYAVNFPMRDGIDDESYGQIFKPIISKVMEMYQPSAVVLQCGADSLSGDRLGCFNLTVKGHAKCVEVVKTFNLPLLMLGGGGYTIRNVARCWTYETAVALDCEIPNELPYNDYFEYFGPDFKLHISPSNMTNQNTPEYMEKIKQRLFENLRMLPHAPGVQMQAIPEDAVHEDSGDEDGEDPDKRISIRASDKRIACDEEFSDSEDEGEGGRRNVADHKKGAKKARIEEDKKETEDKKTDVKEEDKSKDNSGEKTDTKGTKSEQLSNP

HeLa = assay: Antiproliferative activity against human HeLa cells after 72 hrs by MTT assay; assay type: functional, cell-based
Histone deacetylase 1 = Histone deacetylase 1 (Homo sapiens, UniProt Q13547); assay: Inhibition of HDAC1 (unknown origin) using fluorogenic substrate preincubated for 5 mins followed by substrate addition measured after 30 mins by fluorescence-based assay
Histone deacetylase 1, sequence (Q13547 whole entry): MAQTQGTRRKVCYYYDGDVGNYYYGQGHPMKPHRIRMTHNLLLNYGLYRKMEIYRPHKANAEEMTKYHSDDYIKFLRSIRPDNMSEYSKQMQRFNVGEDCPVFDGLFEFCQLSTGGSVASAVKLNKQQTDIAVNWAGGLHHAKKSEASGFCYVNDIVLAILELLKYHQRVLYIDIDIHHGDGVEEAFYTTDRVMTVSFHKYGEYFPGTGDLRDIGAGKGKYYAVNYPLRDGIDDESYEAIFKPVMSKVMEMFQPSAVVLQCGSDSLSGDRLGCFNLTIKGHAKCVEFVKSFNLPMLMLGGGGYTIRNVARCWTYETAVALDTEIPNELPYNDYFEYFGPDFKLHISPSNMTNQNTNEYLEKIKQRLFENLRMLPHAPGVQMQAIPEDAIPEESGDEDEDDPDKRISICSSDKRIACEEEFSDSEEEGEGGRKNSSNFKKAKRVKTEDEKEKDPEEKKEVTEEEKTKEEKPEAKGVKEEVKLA

ACHN = assay: Antiproliferative activity against human ACHN cells after 72 hrs by MTT assay; assay type: functional, cell-based
Histone deacetylase 3 = Histone deacetylase 3 (Homo sapiens, UniProt O15379)
Histone deacetylase 3, sequence (O15379 whole entry): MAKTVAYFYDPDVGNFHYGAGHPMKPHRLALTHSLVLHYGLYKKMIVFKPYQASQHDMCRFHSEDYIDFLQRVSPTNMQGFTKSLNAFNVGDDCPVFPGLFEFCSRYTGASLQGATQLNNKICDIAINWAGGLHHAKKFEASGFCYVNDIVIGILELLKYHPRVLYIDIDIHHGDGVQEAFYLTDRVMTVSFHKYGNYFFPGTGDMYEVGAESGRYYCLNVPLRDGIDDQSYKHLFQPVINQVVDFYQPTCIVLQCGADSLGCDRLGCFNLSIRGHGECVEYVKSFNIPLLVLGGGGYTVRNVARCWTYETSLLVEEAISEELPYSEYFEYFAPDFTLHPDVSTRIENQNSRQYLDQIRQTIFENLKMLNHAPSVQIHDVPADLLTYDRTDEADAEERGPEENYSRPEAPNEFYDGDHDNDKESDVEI

[3] = target: Protein deacetylase HDAC6 (Homo sapiens, UniProt Q9UBN7); assay: Inhibition of HDAC6 (unknown origin) using fluorogenic Boc-Lys(acetyl)-AMC as substrate preincubated for 5 mins followed by substrate addition measured after 30 mins by fluorescence-based assay
Protein deacetylase HDAC6, sequence (Q9UBN7 whole entry): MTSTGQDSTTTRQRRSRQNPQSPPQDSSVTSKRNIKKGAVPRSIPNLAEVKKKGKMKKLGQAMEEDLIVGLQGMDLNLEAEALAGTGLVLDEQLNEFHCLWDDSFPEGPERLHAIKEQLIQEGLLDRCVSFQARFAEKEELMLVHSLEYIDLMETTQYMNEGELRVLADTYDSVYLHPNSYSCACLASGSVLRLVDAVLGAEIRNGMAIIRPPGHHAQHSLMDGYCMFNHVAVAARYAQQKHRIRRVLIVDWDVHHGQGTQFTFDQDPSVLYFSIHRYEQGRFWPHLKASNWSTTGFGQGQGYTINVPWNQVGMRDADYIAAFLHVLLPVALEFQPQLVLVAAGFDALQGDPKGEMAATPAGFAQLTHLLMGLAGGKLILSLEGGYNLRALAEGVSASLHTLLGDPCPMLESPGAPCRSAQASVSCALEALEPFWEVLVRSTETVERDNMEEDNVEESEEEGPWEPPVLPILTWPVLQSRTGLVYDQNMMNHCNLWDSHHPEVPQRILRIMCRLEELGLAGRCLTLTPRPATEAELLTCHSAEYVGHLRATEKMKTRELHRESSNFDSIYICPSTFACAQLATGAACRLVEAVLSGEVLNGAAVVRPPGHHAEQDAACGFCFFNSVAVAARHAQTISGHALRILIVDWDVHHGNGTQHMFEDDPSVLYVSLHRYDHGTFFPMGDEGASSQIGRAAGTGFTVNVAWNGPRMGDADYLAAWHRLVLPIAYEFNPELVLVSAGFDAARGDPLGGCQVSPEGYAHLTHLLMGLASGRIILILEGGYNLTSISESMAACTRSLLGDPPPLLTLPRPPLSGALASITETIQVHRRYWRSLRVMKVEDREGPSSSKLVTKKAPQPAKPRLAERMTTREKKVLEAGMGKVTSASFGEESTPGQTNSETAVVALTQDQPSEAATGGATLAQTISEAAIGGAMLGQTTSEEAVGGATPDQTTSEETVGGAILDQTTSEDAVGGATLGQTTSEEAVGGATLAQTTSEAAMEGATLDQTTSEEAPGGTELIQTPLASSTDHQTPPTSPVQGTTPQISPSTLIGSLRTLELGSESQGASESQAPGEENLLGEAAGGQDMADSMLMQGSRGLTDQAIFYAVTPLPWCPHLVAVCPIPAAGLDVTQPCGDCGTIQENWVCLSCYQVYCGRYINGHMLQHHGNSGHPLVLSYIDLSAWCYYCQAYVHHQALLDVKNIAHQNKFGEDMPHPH

Histone deacetylase 8 = Histone deacetylase 8 (Homo sapiens, UniProt Q9BY41); assay: Inhibition of HDAC8 (unknown origin) using fluorogenic Boc-Lys(trifluoroacetyl)-AMC as substrate preincubated for 5 mins followed by substrate addition measured after 30 mins by fluorescence-based assay
Histone deacetylase 8, sequence (Q9BY41 whole entry): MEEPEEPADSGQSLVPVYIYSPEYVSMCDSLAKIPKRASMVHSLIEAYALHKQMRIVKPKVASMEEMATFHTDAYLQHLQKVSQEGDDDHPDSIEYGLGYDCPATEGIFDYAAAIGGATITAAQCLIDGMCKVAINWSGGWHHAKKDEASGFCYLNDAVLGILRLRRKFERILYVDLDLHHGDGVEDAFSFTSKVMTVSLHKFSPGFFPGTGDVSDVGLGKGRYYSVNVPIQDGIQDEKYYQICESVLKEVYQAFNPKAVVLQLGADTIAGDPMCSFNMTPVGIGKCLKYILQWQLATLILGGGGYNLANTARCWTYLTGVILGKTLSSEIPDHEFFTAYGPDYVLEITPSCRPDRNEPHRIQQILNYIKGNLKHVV

HT-29 [4] = assay: Antitumor activity against human HT-29 cells xenografted in BALB/c nu mouse assessed as tumor growth inhibition at 50 mg/kg, po administered for 25 consecutive days measured every 3 days during compound dosing relative to control; assay type: functional; settings: HT-29, po, read-out: TGI
Procedure, shortened: (§1)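 HT-29 cells (1×10^7) implanted s.c. in right flank of male BALB/c-nu mice aged 5–6 weeks. At about 100 mm³ (day 10), mice randomized 6 per group and dosed orally for 25 consecutive days. Controls received PBS with 5% DMSO. T/C is mean RTV (Vt/V0) treated over control. TGI taken from final tumor weights. Student's two-tailed t test.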

[5] = target: T1, Vascular endothelial growth factor receptor 2; assay: Inhibition of VEGF-stimulated VEGFR2 phosphorylation in human HUVEC cells at 100 nM preincubated for 2 hrs followed by VEGF stimulation by Western blot analysis; assay type: cell-based
Procedure, shortened: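 HUVECs pretreated 2 h with compound or DMSO, then stimulated with VEGF (50 ng/ml). Cells lysed in ice-cold RIPA and protein measured by BCA. Lysates run on SDS-PAGE and immunoblotted for phospho-VEGFR-2, with total VEGFR-2 as loading control. Detection by ECL.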

HT-29 [6] = assay: Antitumor activity against human HT-29 cells xenografted in BALB/c nu mouse assessed as tumor growth level at 50 mg/kg, po administered for 25 consecutive days measured every 3 days during compound dosing relative to control; assay type: functional; procedure, shortened: as §1
Thoracic aorta = assay: Antiangiogenic activity in Sprague-Dawley rat thoracic aorta ring assessed as reduction in micro-vessel growth at 5 uM treated every day for 6 days by matrigel-based inverted microscopic analysis relative to control; assay type: functional, tissue-based
Procedure, shortened: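 Aortas taken from 4–6-week-old Sprague–Dawley rats, cut into 1-mm rings and embedded in Matrigel. Rings held 30 min at 37 °C, 5% CO2, then treated daily for 6 days with compound or 0.5% DMSO vehicle. Microvessel outgrowth photographed on day 7 at ×200. Three independent experiments.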

HUVEC = assay: Antiangiogenic activity in human HUVEC cells assessed as reduction in capillary-like tubular network formation at 0.1 uM after 6 hrs by phase-contrast microscopy; assay type: functional, cell-based
Procedure, shortened: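 HUVECs trypsinized and seeded at 40000/well on Matrigel polymerized 0.5 h at 37 °C. Cells held 6 h at 37 °C in M199 with 5% FBS, with compound or DMSO. Tube formation viewed and photographed by phase-contrast microscopy at 200 magnification. Three independent experiments.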

SMILES	IC50 (KG-1)	IC50 (Histone deacetylase)	IC50 (PC-3)	IC50 (K562)	IC50 (HEL)	inhibition [1]	IC50 (MOLT-4)	also measured
Cc1c2ccc(N(C)c3ccnc(Nc4ccc(C(=O)NCCCCCCCC(=O)NO)cc4)n3)cc2nn1C	0.93 µM	0.025 µM	3.42 µM	1.1 µM	1.04 µM	92%	0.27 µM	IC50 (HT-1080): > 5 µM
Cc1c2ccc(N(C)c3ccnc(Nc4ccc(C(=O)NCCCCCC(=O)Nc5ccccc5N)cc4)n3)cc2nn1C	3.15 µM	3 µM	> 5 µM	4.31 µM	2.06 µM	95%	0.87 µM	–
Cc1c2ccc(N(C)c3ccnc(Nc4ccc(C(=O)NCCCC(=O)Nc5ccccc5N)cc4)n3)cc2nn1C	–	19 µM	–	–	–	96%	–	–
Cc1c2ccc(N(C)c3ccnc(Nc4ccc(C(=O)NCCCCCCCC(=O)Nc5ccccc5N)cc4)n3)cc2nn1C	2.68 µM	8.7 µM	> 5 µM	3.97 µM	0.49 µM	92%	0.56 µM	IC50 (MDA-MB-231): 2.57 µM; IC50 (HT-29 [2]): 2.96 µM; IC50 (AGS): > 5 µM; IC50 (HT-1080): > 5 µM; IC50 (Histone deacetylase 2): 1.26 µM; IC50 (HeLa): 3.07 µM; IC50 (Histone deacetylase 1): 1.46 µM; IC50 (ACHN): 3.62 µM; IC50 (Histone deacetylase 3): 0.66 µM
Cc1ccc(Nc2nccc(N(C)c3ccc4c(C)n(C)nc4c3)n2)cc1C(=O)NO	–	> 20 µM	–	–	–	74%	–	–
Cc1c2ccc(N(C)c3ccnc(Nc4ccc(/C=C/C(=O)NO)cc4)n3)cc2nn1C	1.02 µM	1.4 µM	1.6 µM	1.66 µM	0.75 µM	95%	0.59 µM	IC50 (MDA-MB-231): 2.59 µM; IC50 [3]: 1.03 µM; IC50 (HT-29 [2]): 2.96 µM; IC50 (AGS): > 5 µM; IC50 (HT-1080): 3.25 µM; IC50 (Histone deacetylase 2): 5.3 µM; IC50 (Histone deacetylase 8): 2.89 µM; IC50 (HeLa): 4.93 µM; IC50 (ACHN): 3.85 µM
Cc1c2ccc(N(C)c3ccnc(Nc4cccc(C(=O)NO)c4)n3)cc2nn1C	–	> 20 µM	–	–	–	77%	–	–
Cc1c2ccc(N(C)c3ccnc(Nc4ccc(C(=O)NCC(=O)Nc5ccccc5N)cc4)n3)cc2nn1C	–	> 20 µM	–	–	–	98%	–	–
Cc1c2ccc(N(C)c3ccnc(Nc4ccc(C(=O)NCCCCCCC(=O)Nc5ccccc5N)cc4)n3)cc2nn1C	3.14 µM	5 µM	> 5 µM	4.15 µM	1.16 µM	93%	1.15 µM	–
Cc1c2ccc(N(C)c3ccnc(Nc4ccc(C(=O)NCC(=O)NO)cc4)n3)cc2nn1C	–	> 20 µM	–	–	–	95%	–	–
Cc1c2ccc(N(C)c3ccnc(Nc4ccc(C(=O)NCCC(=O)NO)cc4)n3)cc2nn1C	–	> 20 µM	–	–	–	99%	–	–
Cc1ccc(Nc2nccc(N(C)c3ccc4c(C)n(C)nc4c3)n2)cc1S(N)(=O)=O [PAZOPANIB]	> 5 µM	–	> 5 µM	> 5 µM	> 5 µM	95%	> 5 µM	IC50 (MDA-MB-231): > 5 µM; inhibition in vivo at 50 mg/kg (HT-29 [4]): 44%; IC50 (HT-29 [2]): > 5 µM; IC50 (AGS): > 5 µM; IC50 (HT-1080): > 5 µM; inhibition [5]: Active; IC50 (HeLa): > 5 µM; T/C (HT-29 [6]): 61%; IC50 (ACHN): > 5 µM; Activity (Thoracic aorta): Active; Activity (HUVEC): Active
Cc1c2ccc(N(C)c3ccnc(Nc4ccc(C(=O)NCCC(=O)Nc5ccccc5N)cc4)n3)cc2nn1C	–	> 20 µM	–	–	–	97%	–	–
Cc1c2ccc(N(C)c3ccnc(Nc4cccc(C(=O)Nc5ccccc5N)c4)n3)cc2nn1C	–	21.3 µM	–	–	–	63%	–	–
Cc1c2ccc(N(C)c3ccnc(Nc4ccc(C(=O)NO)cc4)n3)cc2nn1C	–	11.3 µM	–	–	–	99%	–	–
Cc1c2ccc(N(C)c3ccnc(Nc4ccc(C(=O)NCCCCC(=O)NO)cc4)n3)cc2nn1C	–	0.68 µM	–	–	–	94%	–	–
Nc1ccccc1NC(=O)c1ccc(CNC(=O)OCc2cccnc2)cc1 [ENTINOSTAT]	> 5 µM	–	> 5 µM	3.66 µM	0.44 µM	–	0.45 µM	IC50 (MDA-MB-231): 2.55 µM; IC50 (HT-29 [2]): 3.1 µM; IC50 (AGS): 0.34 µM; IC50 (HT-1080): > 5 µM; inhibition [5]: inactive; IC50 (HeLa): > 5 µM; IC50 (ACHN): 2.4 µM
Cc1c2ccc(N(C)c3ccnc(Nc4ccc(C(=O)NCCCCC(=O)Nc5ccccc5N)cc4)n3)cc2nn1C	–	15.1 µM	–	–	–	94%	–	–
Cc1c2ccc(N(C)c3ccnc(Nc4ccc(C(=O)NCCCC(=O)NO)cc4)n3)cc2nn1C	–	19.8 µM	–	–	–	99%	–	–
Cc1ccc(Nc2nccc(N(C)c3ccc4c(C)n(C)nc4c3)n2)cc1C(=O)NCCCCCC(=O)NO	–	0.82 µM	–	–	–	87%	–	–
Cc1c2ccc(N(C)c3ccnc(Nc4cccc(C(=O)NCCCCCC(=O)NO)c4)n3)cc2nn1C	–	0.18 µM	–	–	–	90%	–	–
Cc1c2ccc(N(C)c3ccnc(Nc4ccc(C(=O)NCCCCCC(=O)NO)cc4)n3)cc2nn1C	2.31 µM	0.017 µM	> 5 µM	2.89 µM	2.56 µM	98%	0.6 µM	IC50 (HT-1080): > 5 µM
Cc1c2ccc(N(C)c3ccnc(Nc4cccc(/C=C/C(=O)NO)c4)n3)cc2nn1C	–	3 µM	–	–	–	97%	–	–
